Screening results as filed in PubChem.
This is a sample that favours compounds with a hit; in the whole collection about 0.63% have one here.
zfTRPN1 agonist: agonists of zebrafish TRPN1 channel. HEK293 zebrafish TRPN1-YFP, Fluo-8 calcium fluorescence; 100% = response to 87 µM carbachol. activation, % at 3 µM. 220,000 tested, 0.18% active;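 active = activation above its plate's cutoff, the mean activation of test wells on that plate plus 3 SD, cut at about 19% in these data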;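 note: 0% = DMSO alone and 100% = 87 µM carbachol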
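System: zebrafish TRPN1-YFP in HEK293 cells / Dosing: 3 µM single point / Timing: dye loading 1 h at 37 °C, then 30 min room temperature / Signal: Fluo-8 calcium fluorescence, excitation 470-495 nm, emission 515-575 nm / Read-out basis: percent activation from peak over basal fluorescence ratio, control-normalized / Control set: high carbachol 87 µM, low DMSO alone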
IDE act: activators of human insulin-degrading enzyme in cells; P14735; HEK cells, FAbeta-B cleavage, fluorescence polarization; 0% vehicle, 100% cell-free pure enzyme wells; activation, % at 5.96 µM; 340,000 tested, 0.073% active;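 active = activation above the mean of all tested compounds plus 3 SD, set per screening campaign, cut at about 17% in these data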
IDE inh: inhibitors of human insulin-degrading enzyme in cells. 320,000 tested, 0.41% active. inhibition, % at 5.59 µM. HEK cells, FAbetaB cleavage, fluorescence polarization. P14735;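 active = percent inhibition above the average of all tested compounds plus 3 SD, set per screening campaign, cut at about 16% in these data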;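 note: IDE supplied by intact live HEK cells; FP after avidin binding of uncleaved biotin substrate so inhibition keeps polarization high; 0% = DMSO wells and 100% = 60 µM reference IDE inhibitor Ii1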
TRPML3 agonist: human mucolipin-3 channel agonism; AID 1448; 220,000 tested, 0.29% active; HEK293 TRPML3-YFP, Fluo-8 calcium fluorescence; 100% = the carbachol control signal; activation, % at 3 µM; Q8TDD5;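 active = activation above its plate's cutoff, the mean activation of the plate's test wells plus 3 SD, cut at about 12% in these data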;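 note: 0% = DMSO only wells and 100% = carbachol wells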
Target sequence (Q8TDD5 whole entry, looked up): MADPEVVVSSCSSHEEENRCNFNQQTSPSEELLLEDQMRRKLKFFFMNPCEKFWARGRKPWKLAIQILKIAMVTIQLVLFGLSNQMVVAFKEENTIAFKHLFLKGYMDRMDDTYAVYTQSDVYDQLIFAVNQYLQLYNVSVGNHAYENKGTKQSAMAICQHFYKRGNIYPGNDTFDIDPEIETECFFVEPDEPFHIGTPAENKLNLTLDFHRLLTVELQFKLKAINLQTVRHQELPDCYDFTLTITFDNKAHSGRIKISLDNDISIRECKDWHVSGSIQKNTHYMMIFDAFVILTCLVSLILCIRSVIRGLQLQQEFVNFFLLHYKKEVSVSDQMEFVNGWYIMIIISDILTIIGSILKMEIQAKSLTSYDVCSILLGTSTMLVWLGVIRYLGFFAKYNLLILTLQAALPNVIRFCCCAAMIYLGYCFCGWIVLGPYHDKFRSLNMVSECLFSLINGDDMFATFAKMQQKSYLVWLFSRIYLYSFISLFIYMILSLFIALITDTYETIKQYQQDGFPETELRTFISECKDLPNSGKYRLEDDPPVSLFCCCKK
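Material: TRPML3-YFP stable HEK293 cells | Dosing: One concentration, 3 µM nominal, 0.3% DMSO | Timing: 125 s total fluorescence read per well | Technique: Fluo-8 calcium dye fluorescence, ex 470-495, em 515-575 nm | Measure: Percent activation from peak-to-basal fluorescence ratio, scaled between DMSO and carbachol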
Starred values were filed as active, the others as inactive; . = not tested or not shown.

SMILES | zfTRPN1 agonist | IDE act | IDE inh | TRPML3 agonist
CCOc1ccc2noc3c2c1C(=O)c1ccccc1-3 | 4 | 44* | -11 | 4
N#Cc1ccc(NC(=O)Nc2cccc(C#N)c2)cc1 | 23* | -2 | . | 12*
COc1cc(/C=C2/SC(=O)NC2=O)ccc1OC(=O)c1ccco1 | . | 1 | -4 | .
CCN(CC)c1ccc2cc(-c3nnc(-c4ccncc4)o3)c(=O)oc2c1 | 47* | -146 | . | 27*
CC1O[C@@H](OC2C(O)C(O)C(CO)O[C@H]2OC2C[C@]3(C)C(CC(O)C4[C@@H]([C@]5(C)CC[C@@H](C(C)(C)O)O5)CC[C@]43C)[C@@]3(C)CCC(O)C(C)(C)C23)C(O)C(O)C1O (some centres not stated) | . | 21* | 5 | .
Cc1ccc(C(=O)/C=C/c2c[nH]c3ccccc23)cc1 | 1 | -5 | -1 | 0
CC(=O)Nc1ccc(NC(=O)COC(=O)c2n[nH]c3ccccc23)cc1 | 1 | 19* | 2 | 1
CC(C)Cc1ccc(C(C)C(=O)Nc2ccc(O)cc2)cc1 (configuration not stated) | 45* | -5 | -1 | 22*
O=C(Nc1ccccc1)N1CCCN(c2ccc(C(F)(F)F)cn2)CC1 | 6 | 0 | -4 | 3
Cc1cccc(NC(c2ccc(C)s2)c2ccc3ccc(C)nc3c2O)n1 (configuration not stated) | 1 | -13 | 22* | 1
CC(C)(C)C(=O)NC(=S)NNC(=O)c1ccc(Cl)cc1Cl | 171* | 9 | 1 | 103*
C=CCn1c(=O)[nH]c2nc3cc(N=CN(C)C)c(C)cc3nc2c1=O | 27* | -8 | -1 | 9
COC(=O)CN1C(=O)S/C(=C/c2ccc(N3CCCCC3)o2)C1=O | 1 | -142 | 3 | 1
CC(=O)OC1COC(OC2C(O)C(C)OC(OC3C(OC4CCC5(C)C(CCC6(C)C5CC=C5C7CC(C)(C)CCC7(C(=O)O)CCC56C)C4(C)CO)OCC(O)C3O)C2O)C(O)C1OC(C)=O (configuration not stated) | 123* | . | -27 | 95*
COCCNC(=S)N(C)C1(c2ccccc2Cl)CCCCC1=O (configuration not stated) | 0 | 17* | 0 | 1
O=C(CN1C(=O)NC2(CCOc3ccccc32)C1=O)NCCc1ccc(F)cc1 (configuration not stated) | . | 0 | 2 | .
CCN1/C(=C\C=C2\C(=O)N(C)C(=S)N2C)Sc2ccccc21 | -1 | 2 | 0 | 1
O=C(NC1CCCC1)c1cnn2c(C(F)(F)F)cc(-c3ccc4c(c3)OCO4)nc12 | 0 | 19* | -2 | 1
CCCCCCCNC(=O)C1(CC2CC(c3cccc(Br)c3)=NO2)CCNCC1 (configuration not stated) | . | 19* | -3 | .
COc1cc(CNC2CCCC2)cc(OC)c1OC | 0 | 18* | -2 | 0
COc1cc([N+](=O)[O-])c2ncsc2c1 | 1 | 1 | -2 | 1
O=C(Nc1ccc(C(F)(F)F)cc1)c1csc(-c2ccncc2)n1 | 3 | -2 | -2 | 1
CN(C)c1ccnc(Nc2ccc(O)cc2)c1C#N | 0 | -2 | -2 | 0
O=C(c1cnn(Cc2ccccc2)c1)N1CCN(S(=O)(=O)/C=C/c2ccccc2)CC1 | . | -2 | -4 | .
O=C(COc1cccc2cccnc12)Nc1cccc(S(=O)(=O)N2CCCC2)c1 | . | 30* | -3 | .
SMILES | zfTRPN1 agonist | IDE act | IDE inh | TRPML3 agonist
CCOc1ccccc1C1C(C(=O)Nc2ccccc2OC)=C(C)Nc2nnnn21 (configuration not stated) | 1 | 3 | -2 | 1
c1ccc(-c2nnnn2-c2ccccc2)cc1 | . | -4 | . | .
O=C(COc1ccccc1/C=C\c1nc(O)c([N+](=O)[O-])c(=O)[nH]1)Nc1ccccc1 | 321* | 9 | . | 138*
N#CC1=C(N)Oc2cc(O)c(Cl)cc2C1c1ccccc1F (configuration not stated) | . | -31 | 34* | .
Cn1c(=O)c(NC2CCCCC2)c2c3c(cccc31)C(=O)c1ccccc1-2 | 18 | -95 | . | 9
O=C(N/N=C/c1cccc([N+](=O)[O-])c1)c1ccccc1-n1cccc1 | 0 | -3 | 2 | 0
CCCCCCCCCCCCCCCC[N+](C)(C)CCN(Cc1ccc(OC)cc1)c1ncccn1 | . | 18* | -4 | .
CC(=O)Nc1ccc(S(=O)(=O)NCCc2ccccn2)cc1 | 0 | 18* | 1 | 1
Cc1ccc(Cn2nc(C)c(C(=O)N3CCN(S(=O)(=O)/C=C/c4ccccc4)CC3)c2C)cc1 | . | 33* | -3 | .
Cc1nnc(SCC(=O)NCC2COc3ccccc3O2)s1 (configuration not stated) | . | 4 | -1 | .
CC(=O)Nc1ccc(N2S(=O)(=O)c3ccccc3S2(=O)=O)cc1 | 0 | 20* | 0 | 1
CC(C)(C)NC(=O)NC(=O)CN1CCN(c2ccccc2)CC1 | 0 | -5 | -2 | -1
COc1ccc(/C=C(\C#N)C(=O)Nc2cc(C)c(Cl)cc2OC)cc1O | 2 | 20* | -4 | 1
CC(C)OP(=O)(c1ccc(N(C)C)cc1)C(O)c1cccnc1 (configuration not stated) | 2 | 3 | -1 | 0
COc1ccc(CCNC(=O)COC(=O)C2CC2C)cc1OC (configuration not stated) | . | 22* | -3 | .
O=[N+]([O-])c1ccc(N2N=C(c3ccco3)CC2c2ccccc2)cc1 (configuration not stated) | 1 | -10 | 22* | 0
Cc1cc(NC(=O)c2cncc(Br)c2)ccc1NC(=O)c1cc2ccccc2o1 | . | 18* | -1 | .
Cc1ccccc1C(=O)NC(=S)Nc1ccc2[nH]c(=O)[nH]c2c1 | 0 | 2 | 3 | 0
CNC[C@H](CC1CCCCC1)NC[C@H](Cc1ccccc1)NCCC12CC3CC(CC(C3)C1)C2 | . | 35* | 1 | .
c1ccc(Nc2ccc3c4c(cccc24)CC3)cc1 | -1 | -74 | 7 | 0
COc1ccc(C(=O)N/N=C/c2cc3ccccc3[nH]c2=O)cc1 | 2 | 30* | 0 | 1
COc1ccc(CN(CCN(C)C)c2ccccn2)cc1 | 1 | -1 | 3 | 0
Cc1ccc(C(=O)N2CCN(c3ccc(C(F)(F)F)cn3)CC2)o1 | . | -16 | 11 | .
